We go through 5 molecules from ChEMBL document CHEMBL3098021, “New anti-inflammatory cembranoid diterpenoids from the Vietnamese soft coral Lobophytum crassum” (Bioorg Med Chem Lett, 2014).

As a reminder, the IC50 is the concentration that inhibits the measured activity by half. High values mean a need for much substance, low ones inhibition by little substance.

In test [1] the test system is HepG2. The test can be described thus: Inhibition of TNF-alpha-induced COX2 mRNA expression in human HepG2 cells preincubated for 1 hr followed by TNF-alpha challenge measured after 6 hrs by RT-PCR analysis. Format: functional, cell-based.
For test [2], the system named is HepG2. The test can be described thus: Inhibition of TNF-alpha-induced iNOS mRNA expression in human HepG2 cells preincubated for 1 hr followed by TNF-alpha challenge measured after 6 hrs by RT-PCR analysis. Format: functional, cell-based.
A short description of test [3]: (§1) Inhibition of TNF-alpha-induced NF-kappaB transcriptional activation in human HepG2 cells preincubated for 1 hr followed by TNF-alpha challenge measured after 1 hr by luciferase reporter gene assay. Format: cell-based. The procedure, abridged: (§2)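 HepG2 cells were transfected with an NF-κB-responsive firefly luciferase reporter plasmid (minimal CMV promoter plus tandem NF-κB response elements) and stimulated with 10 ng/mL TNFα. Compounds were tested across a concentration range, with a DMSO vehicle control and sulfasalazine (1.0 µM) as positive control. Luciferase activity was read out, data are mean ± SD (n = 3), and IC50 was derived from the dose–response.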

Test [4] concerns HepG2. The test is described as §1. Format: cell-based. The procedure, abridged:
as §2

For `C/C1=C\[C@@H]2O[C@@H](O)[C@@]3(C)O[C@@]23CC/C(C)=C/CC[C@](C)(O)[C@@H](O)CC1`, the inhibition result in the test with HepG2 [1], with HepG2 [2] and in the test with HepG2 [4] was “Dose-dependent effect” in each case. Moreover, the IC50 in test [3] came to 6.3 µM.
As to `C/C1=C\[C@@H]2O[C@@H](O)[C@@]3(C)O[C@@]23CC/C(C)=C/CC[C@](C)(O)[C@H](O)CC1`, the inhibition entry in the test with HepG2 [1], in the test with HepG2 [2] and in the test on HepG2 [4] was “Dose-dependent effect” throughout. Also, half-maximal inhibition in test [3] (IC50) was put at 6.63 µM.
As for `O=C(O)c1cc(/N=N/c2ccc(S(=O)(=O)Nc3ccccn3)cc2)ccc1O` [SULFASALAZINE], in test [3], the IC50 amounted to 0.9 µM.
`C=C1CO[C@H]2/C=C(\C)CC[C@@H](O)[C@@](C)(O)C/C=C/[C@](C)(O)CC[C@@]12O` gave an IC50 in test [3] above 20 µM.
Molecule `C=C1CO[C@H]2/C=C(\C)CC[C@@H](O)[C@@](C)(O)C/C=C/[C@@](C)(O)CC[C@@]12O` yielded an IC50 in test [3] above 20 µM.
